Source: ChEMBL document CHEMBL3992568, “Discovery of Antimalarial Azetidine-2-carbonitriles That Inhibit P. falciparum Dihydroorotate Dehydrogenase” (ACS Med Chem Lett, 2017)

Experiments:
Mus musculus = experiment: Dose normalized AUC (0 to infinity) in CD-1 mouse at 5 mg/kg, po administered as single dose; type: ADME, organism-based; conditions: in vivo
[1] = Initial concentration in CD-1 mouse at 1 mg/kg, iv or 5 mg/kg, po administered as single dose; type: ADME, organism-based; conditions: in vivo
Summary of the method: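 Female CD-1 mice, single dose. Oral formulation: 70% PEG300/30% (5% dextrose in water) at 0.5 mg/mL. Intravenous formulation: 5% DMSO/10% cremophor/85% water at 0.25 mg/mL. Parameters from non-compartmental analysis.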

Question: Which AUC/dose (Mus musculus) does the source give for `CCCNC(=O)N1[C@H](C#N)[C@H](c2ccc(-c3ccc(C(F)(F)F)c(C(F)(F)F)c3)cc2)[C@H]1CO` here?
Answer: The AUC/dose was over 54.3 µM·h.

Question: What about the C0 [1] of the same compound?
Answer: Its C0 is 4.9 µM.
